In ChEMBL document CHEMBL1121954, “Studies on the synthesis of chemotherapeutics. 12. Synthesis and antitumor activity of N-phthalidyl-5-fluorouracil derivatives” (1982):
Several values for one entry are separate records, joined by “and”; a condition that tells them apart may be missing. Equal entries are not always repeated.

Assays:
[1] = test system: Mus musculus; assay: In vivo antitumor activity against P-388 Leukemia cell line in female BDF1 mice after oral administered dose of 200 mg/kg; assay type: functional
Method in brief: (§1)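 Female BDF1 mice, 17-23 g, five per group, inoculated intraperitoneally with 10^6 P-388 cells. Oral dosing once daily for 9 days, beginning 1 day after implantation. Activity is % T/C, the median survival time of treated mice relative to controls.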

[2] = test system: Mus musculus; assay: In vivo antitumor activity against P-388 Leukemia cell line in female BDF1 mice after oral administered dose of 100 mg/kg; assay type: functional; method in brief: as §1
[3] = test system: Mus musculus; assay: In vivo antitumor activity against P-388 Leukemia cell line in female BDF1 mice after oral administered dose of 50 mg/kg; assay type: functional; method in brief: as §1
[4] = test system: Mus musculus; assay: In vivo antitumor activity against P-388 Leukemia cell line in female BDF1 mice after oral administered dose of 25 mg/kg; assay type: functional; method in brief: as §1
[5] = test system: Mus musculus; assay: In vivo antitumor activity against MH 134 cell line in female […] mice after oral administered dose of 200 mg/kg; assay type: functional
[6] = test system: Mus musculus; assay: In vivo antitumor activity against MH 134 cell line in female […] mice after oral administered dose of 150 mg/kg; assay type: functional
[7] = test system: Mus musculus; assay: In vivo antitumor activity against MH 134 cell line in female […] mice after oral administered dose of 25 mg/kg; assay type: functional
[8] = test system: Mus musculus; assay: In vivo antitumor activity against Meth A cell line in female BALB/c mice after oral administered dose of 200 mg/kg; death
[9] = test system: Mus musculus; assay: In vivo antitumor activity against MH 134 cell line in female […] mice after oral administered dose of 50 mg/kg; assay type: functional
[10] = test system: Mus musculus; assay: In vivo antitumor activity against Meth A cell line in female […] mice after oral administered dose of 150 mg/kg; assay type: functional
[11] = test system: Mus musculus; assay: In vivo antitumor activity against Meth A cell line in female BALB/c mice after oral administered dose of 50 mg/kg
[12] = test system: Mus musculus; assay: In vivo antitumor activity against Meth A cell line in female […] mice after oral administered dose of 200 mg/kg; assay type: functional

Row | SMILES | T/C [1] [%] | T/C [2] [%] | T/C [3] [%] | T/C [4] [%] | T/C [5] [%] | T/C [6] [%] | T/C [7] [%] | T/C [8] | T/C [9] [%] | T/C [10] [%] | T/C [11] [%] | T/C [12]
1 | O=C1OC(n2c(=O)c(F)cn(C3CCCO3)c2=O)c2ccccc21 (stereo not drawn) | 111 | 115 | 109 | 104 |  |  |  |  |  |  |  | 
2 | Cc1ccccc1C(=O)n1c(=O)c(F)cn(C2OC(=O)c3ccccc32)c1=O (stereo not drawn) | 109 | 102 | 99 | 113 |  |  |  |  |  |  |  | 
3 | CC(=O)n1cc(F)c(=O)n(C2OC(=O)c3ccccc32)c1=O (stereo not drawn) | 111 | 104 | 97 | 106 |  |  |  |  |  |  |  | 
4 | O=c1[nH]c(=O)n(C2CCCO2)cc1F (stereo not drawn) [TEGAFUR] | 106 | 136 | 104 | 115 | 32 | 50 | 100 | death | 64 | 23 |  | 
5 | O=C1OC(n2c(=O)[nH]cc(F)c2=O)c2ccccc21 (stereo not drawn) | 102 | 120 | 104 | 111 | 17 | 37 | 77 |  | 45 | 19 | 37 | 7% and 19%
6 | O=C1OC(n2cc(F)c(=O)n(C3OC(=O)c4ccccc43)c2=O)c2ccccc21 (stereo not drawn) | 102 | 102 | 104 | 97 |  |  |  |  |  |  |  | 
7 | O=C1OC(n2cc(F)c(=O)[nH]c2=O)c2ccccc21 (stereo not drawn) | 124 | 129 | 116 | 118 | 8 | 22 | 50 | death | 34 | 7 | 26 | 
